The results in this text go back to ChEMBL document CHEMBL1131188, “Synthesis and cytotoxicity of 2-methyl-4, 9-dihydro-1-substituted-1H-imidazo[4,5-g]quinoxaline-4,9-diones and 2,3-disubstituted-5,10-pyrazino[2,3-g]quinoxalinediones” (J Med Chem, 1998).

In one assay the test system is PC-14. As to the kind of experiment: Cytotoxicity of compound against human lung adenocarcinoma cell line (PC14). Type of assay: functional, cell-based. The method, boiled down:
(§1)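 MTT assay: compounds dissolved in DMSO at 1 mM (stock), diluted in RPMI-FCS to various concentrations; single-cell suspensions treated at 37 °C, 5% CO2 for 4 days; MTT added for further 4 h, acid–isopropanol added, OD read at 540 nm. Fractional inhibition = 1 − OD sample/control; IC50 from Chou median-effect analysis; mean of triplicate experiments.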

For a further assay, the system named is MKN-45. As to the kind of experiment: Cytotoxicity of compound against human gastric adenocarcinoma cell line (MKN 45). Type of assay: functional, cell-based. The method, boiled down: as §1

Usually IC50 stands for the concentration that inhibits the measured activity by half. High values mean a need for much substance, low ones inhibition by little substance. Consider `CCc1nc2c(nc1CC)C(=O)c1nccnc1C2=O`, for which the IC50 was 20.5 µM in the assay with PC-14 (Homo sapiens, PC-14) and 7.61 µM in the assay on MKN-45 (Homo sapiens, MKN-45).

`CCn1c(C)nc2c1C(=O)c1nccnc1C2=O`: the IC50 in the assay with PC-14 (Homo sapiens, PC-14) is 130 µM; with MKN-45 (Homo sapiens, MKN-45), 93.1 µM.

Consider `CCc1nc2c(nc1C)C(=O)c1nccnc1C2=O`, for which the IC50 in the assay on PC-14 (Homo sapiens, PC-14) was 67.5 µM; with MKN-45 (Homo sapiens, MKN-45) it was 13 µM.

For `Cc1nc2c(n1C)C(=O)c1nccnc1C2=O`, the IC50 in the assay with PC-14 (Homo sapiens, PC-14) amounted to 38.7 µM; in the assay on MKN-45 (Homo sapiens, MKN-45) it was 34.1 µM.

Turning to `O=C1c2nccnc2C(=O)c2nccnc21`, the 50% inhibitory concentration (IC50) with PC-14 (Homo sapiens, PC-14) worked out at 76.2 µM; in the assay on MKN-45 (Homo sapiens, MKN-45), 20.1 µM.

With `Cc1nc2c([nH]1)C(=O)c1nccnc1C2=O`, the IC50 came to 82.5 µM in the assay with PC-14 (Homo sapiens, PC-14) and 19.8 µM with MKN-45 (Homo sapiens, MKN-45).

`Cc1nc2c(n1-c1ccc(Br)cc1)C(=O)c1nccnc1C2=O`: the IC50 was 45.5 µM in the assay on PC-14 (Homo sapiens, PC-14) and 1.3 µM in the assay on MKN-45 (Homo sapiens, MKN-45).

With `Cc1nc2c(n1-c1ccccc1)C(=O)c1nccnc1C2=O`, the IC50 was 125 µM with PC-14 (Homo sapiens, PC-14) and 22.8 µM in the assay with MKN-45 (Homo sapiens, MKN-45).

Take `Cc1nc2c(n1C(C)C)C(=O)c1nccnc1C2=O`: the IC50 in the assay on PC-14 (Homo sapiens, PC-14) is 78.3 µM; in the assay with MKN-45 (Homo sapiens, MKN-45), 61.1 µM.

Consider `Cc1nc2c(nc1C)C(=O)c1nccnc1C2=O`, for which the IC50 with PC-14 (Homo sapiens, PC-14) came out at 74 µM; in the assay on MKN-45 (Homo sapiens, MKN-45) it was 16.7 µM.

Consider `O=C1c2nccnc2C(=O)c2nc(-c3ccccc3)c(-c3ccccc3)nc21`, for which the IC50 was 120 µM in the assay with PC-14 (Homo sapiens, PC-14) and 82.5 µM in the assay with MKN-45 (Homo sapiens, MKN-45).

`COc1cccc2c1C(=O)c1c(O)c3c(c(O)c1C2=O)C[C@@](O)(C(=O)CO)C[C@@H]3O[C@H]1C[C@H](N)[C@H](O)[C@H](C)O1` [DOXORUBICIN]: the IC50 with PC-14 (Homo sapiens, PC-14) was determined as 0.29 µM; in the assay on MKN-45 (Homo sapiens, MKN-45), 3.13 µM.

CISPLATIN: the IC50 with PC-14 (pc-14) came to 3.87 µM; with MKN-45 (mkn-45), 86.5 µM.
